In series [1] the target is T1, P2Y purinoceptor 2 (Homo sapiens, UniProt P41231). Briefly: Antagonist activity at human P2Y2 receptor expressed in human 1321N1 cells assessed as inhibition of UTP-induced intracellular calcium mobilization at 100 uM by FLUOstar plate reader. The class given is functional, cell-based. Put shortly:
(§1)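 Human 1321N1 astrocytoma cells express human P2Y2 or P2Y4, or rat P2Y6. Cells are loaded with Fura-2 AM and preincubated with compound at 100 μM. Inhibition of agonist-induced intracellular calcium release is read as Fura-2 fluorescence. The agonist is UTP for P2Y2 and P2Y4, and UDP for P2Y6.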

For series [2], the target named is T2, Ectonucleoside triphosphate diphosphohydrolase 3 (Homo sapiens) (UniProt O75355).
T2 sequence (whole entry): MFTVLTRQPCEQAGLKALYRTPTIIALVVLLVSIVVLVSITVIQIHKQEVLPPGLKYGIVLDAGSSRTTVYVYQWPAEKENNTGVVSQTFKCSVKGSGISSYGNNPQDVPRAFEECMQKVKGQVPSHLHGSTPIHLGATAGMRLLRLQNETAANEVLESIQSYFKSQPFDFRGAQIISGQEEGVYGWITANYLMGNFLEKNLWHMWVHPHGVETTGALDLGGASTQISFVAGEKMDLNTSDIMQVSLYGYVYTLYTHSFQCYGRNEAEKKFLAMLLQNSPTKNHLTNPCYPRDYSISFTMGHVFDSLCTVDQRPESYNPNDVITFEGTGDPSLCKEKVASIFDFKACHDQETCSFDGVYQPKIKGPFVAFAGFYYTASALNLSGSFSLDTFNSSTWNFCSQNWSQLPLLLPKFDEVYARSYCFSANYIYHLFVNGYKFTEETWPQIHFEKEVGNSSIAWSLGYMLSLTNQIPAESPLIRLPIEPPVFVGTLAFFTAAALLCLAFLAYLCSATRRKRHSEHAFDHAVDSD
Briefly: Inhibition of human NTPDase 3 expressed in COS7 cells at 1mM. The note with it: COS-7. The class given is cell-based. An outline of the steps:
(§2)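 NTPDase2 membranes come from stably transfected HEK 293 cells; NTPDase3 and NTPDase8 are transiently expressed in COS-7 cells as crude protein extracts. Buffer is 140 mM NaCl, 5 mM KCl, 1 mM MgCl2, 2 mM CaCl2, 10 mM HEPES pH 7.4, with 400 μM ATP, 37 °C, 10 min, stopped at 99 °C. Products are read by capillary electrophoresis (UV 210 nm, UMP internal standard).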

Series [3] has as its target T3, Ectonucleoside triphosphate diphosphohydrolase 8 (Homo sapiens, UniProt Q5MY95).
T3 sequence (Q5MY95 whole entry): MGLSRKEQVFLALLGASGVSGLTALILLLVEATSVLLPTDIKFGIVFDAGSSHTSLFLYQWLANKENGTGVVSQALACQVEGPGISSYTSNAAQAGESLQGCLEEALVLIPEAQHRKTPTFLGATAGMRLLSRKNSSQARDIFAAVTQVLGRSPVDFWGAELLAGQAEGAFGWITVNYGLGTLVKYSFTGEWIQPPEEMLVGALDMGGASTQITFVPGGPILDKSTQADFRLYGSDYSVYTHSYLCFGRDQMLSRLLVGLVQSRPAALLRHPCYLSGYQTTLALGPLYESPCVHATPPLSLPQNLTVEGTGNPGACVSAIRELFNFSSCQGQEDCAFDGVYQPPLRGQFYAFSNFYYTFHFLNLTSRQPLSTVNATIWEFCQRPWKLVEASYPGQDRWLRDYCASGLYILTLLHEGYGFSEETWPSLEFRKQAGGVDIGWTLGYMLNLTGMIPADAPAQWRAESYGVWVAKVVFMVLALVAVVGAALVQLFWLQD
Briefly: Inhibition of human NTPDase 8 expressed in COS7 cells. The class given is cell-based, COS-7. An outline of the steps: as §2

Series [4] concerns the target P2Y purinoceptor 6 (Rattus norvegicus) (UniProt Q63371). Briefly: Antagonist activity at rat P2Y6 receptor expressed in human 1321N1 cells assessed as inhibition of UDP-induced receptor activation at 100 uM relative to UDP. The class given is functional, cell-based. The arrangement: scale not given: the % may be the effect or the level left. Put shortly: as §1
Series [5] addresses T1, P2Y purinoceptor 2. Briefly: Antagonist activity at human P2Y2 receptor expressed in human 1321N1 cells assessed as inhibition of UTP and ATP-induced receptor activation at 100 uM relative to UTP. The class given is functional, cell-based. The arrangement: scale not given: the % may be the effect or the level left. An outline of the steps: as §1
Series [6] concerns the target T4, P2Y purinoceptor 4 (Homo sapiens, UniProt P51582). Briefly: Antagonist activity at human P2Y4 receptor expressed in human 1321N1 cells assessed as inhibition of UTP-induced receptor activation at 100 uM relative to UTP. The class given is functional, cell-based. The arrangement: scale not given: the % may be the effect or the level left. Put shortly: as §1
Series [7] concerns the target P2Y purinoceptor 6 (Rattus norvegicus) (UniProt Q63371). Briefly: Antagonist activity at rat P2Y6 receptor expressed in human 1321N1 cells assessed as inhibition of UDP-induced intracellular calcium mobilization at 100 uM by NOVOstar plate reader. The class given is functional, cell-based. An outline of the steps:
as §1

Series [8] addresses T5, Ectonucleoside triphosphate diphosphohydrolase 8 (Homo sapiens) (UniProt Q5MY95).
T5 sequence (whole entry): T3 sequence (Q5MY95 whole entry)
Briefly: Inhibition of human NTPDase 8 expressed in COS7 cells at 1mM. The class given is cell-based. The following applies: COS-7. An outline of the steps:
(§3)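 Transiently transfected COS-7 cell protein extract expressing human enzyme. 1 mM test compound with 400 μM ATP in HEPES 10 mM pH 7.4 buffer (NaCl, KCl, 1 mM MgCl2, 2 mM CaCl2), 37 °C for 10 min. Stopped at 99 °C for 5 min. Products measured by capillary electrophoresis, UV 210 nm, with UMP internal standard. Triplicates in two experiments; empty-pcDNA3 membrane control.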

For series [9], the target named is T6, Ectonucleoside triphosphate diphosphohydrolase 1 (Homo sapiens) (UniProt P49961).
T6 sequence (whole entry): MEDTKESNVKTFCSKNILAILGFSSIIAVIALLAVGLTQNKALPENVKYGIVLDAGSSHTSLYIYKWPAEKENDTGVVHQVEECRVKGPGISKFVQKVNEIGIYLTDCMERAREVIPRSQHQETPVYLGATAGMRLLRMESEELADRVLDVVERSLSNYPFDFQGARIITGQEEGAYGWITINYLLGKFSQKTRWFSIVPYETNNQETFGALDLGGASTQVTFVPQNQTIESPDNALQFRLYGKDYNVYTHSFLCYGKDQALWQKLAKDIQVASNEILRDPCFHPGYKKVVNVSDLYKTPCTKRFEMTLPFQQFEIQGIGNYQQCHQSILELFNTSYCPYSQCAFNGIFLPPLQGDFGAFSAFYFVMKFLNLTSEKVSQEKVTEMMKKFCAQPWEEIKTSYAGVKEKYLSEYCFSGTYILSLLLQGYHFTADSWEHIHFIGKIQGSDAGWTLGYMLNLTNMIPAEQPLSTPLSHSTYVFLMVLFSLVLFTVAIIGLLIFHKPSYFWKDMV
Briefly: Inhibition of human NTPDase 1 expressed in COS7 cells at 1mM. The following applies: COS-7. The class given is cell-based. An outline of the steps: as §3

Series [10] has as its target T7, Ectonucleoside triphosphate diphosphohydrolase 2 (Homo sapiens) (UniProt Q9Y5L3).
T7 sequence (whole entry): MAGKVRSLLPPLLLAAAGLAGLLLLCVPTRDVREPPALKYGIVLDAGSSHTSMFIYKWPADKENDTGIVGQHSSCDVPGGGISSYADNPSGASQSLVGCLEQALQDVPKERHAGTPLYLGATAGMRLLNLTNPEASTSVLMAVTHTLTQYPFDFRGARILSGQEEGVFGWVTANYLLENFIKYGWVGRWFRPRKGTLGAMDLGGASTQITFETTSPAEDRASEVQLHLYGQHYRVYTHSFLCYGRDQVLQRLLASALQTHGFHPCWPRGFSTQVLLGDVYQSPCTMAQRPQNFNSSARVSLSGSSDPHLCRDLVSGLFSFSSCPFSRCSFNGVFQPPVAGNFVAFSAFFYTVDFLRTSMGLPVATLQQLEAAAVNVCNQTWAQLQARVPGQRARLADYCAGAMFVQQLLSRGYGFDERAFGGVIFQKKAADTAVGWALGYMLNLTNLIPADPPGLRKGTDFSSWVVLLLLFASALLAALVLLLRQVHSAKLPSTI
Briefly: Inhibition of human NTPDase 2 expressed in HEK293 cells at 1mM. The class given is cell-based. An outline of the steps:
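Membranes from HEK 293 cells stably expressing human NTPDase2 (geneticin selection), prepared by differential and sucrose-gradient centrifugation. 1 mM test compound with 400 μM ATP in 10 mM HEPES pH 7.4 saline (1 mM MgCl2, 2 mM CaCl2), 37 °C for 10 min. Heat-stopped at 99 °C. Nucleotides separated by capillary electrophoresis, UV 210 nm, UMP internal standard. Triplicates, two experiments.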

The target of series [11] is T4, P2Y purinoceptor 4. Briefly: Antagonist activity at human P2Y4 receptor expressed in human 1321N1 cells assessed as inhibition of UTP-induced intracellular calcium mobilization at 100 uM by FLUOstar plate reader. The class given is functional, cell-based. An outline of the steps: as §1
Series [12] concerns the target T8, Ectonucleoside triphosphate diphosphohydrolase 2 (Homo sapiens, UniProt Q9Y5L3).
T8 sequence (Q9Y5L3 whole entry): T7 sequence (whole entry)
Briefly: Inhibition of human NTPDase 2 expressed in HEK293 cells assessed as residual activity by capillary electrophoresis. The class given is cell-based. An outline of the steps: as §2

Series [13] in a line: Inhibition of rat NTPDase 3.
The nature of series [14]: Stability in simulated artificial gastric juice after 24 hrs by LC-MS analysis. The class given is physicochemical. The following applies: simulated gi fluid.
The nature of series [15]: Chemical stability in 0.001 N aqueous sodium hydroxide at pH 11 by LC-MS analysis. The class given is physicochemical. The note with it: buffer. Put shortly: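 Compound from a 2 mM aqueous stock (20 mM NH4OAc) is diluted 10 μL into 990 μL of 0.001 N NaOH (pH 11). It is incubated 2 or 24 h at 37 °C and analysed by C18 LC–ESI-MS, with detection limit about 0.1 μg/mL.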

T1 sequence (P41231 whole entry): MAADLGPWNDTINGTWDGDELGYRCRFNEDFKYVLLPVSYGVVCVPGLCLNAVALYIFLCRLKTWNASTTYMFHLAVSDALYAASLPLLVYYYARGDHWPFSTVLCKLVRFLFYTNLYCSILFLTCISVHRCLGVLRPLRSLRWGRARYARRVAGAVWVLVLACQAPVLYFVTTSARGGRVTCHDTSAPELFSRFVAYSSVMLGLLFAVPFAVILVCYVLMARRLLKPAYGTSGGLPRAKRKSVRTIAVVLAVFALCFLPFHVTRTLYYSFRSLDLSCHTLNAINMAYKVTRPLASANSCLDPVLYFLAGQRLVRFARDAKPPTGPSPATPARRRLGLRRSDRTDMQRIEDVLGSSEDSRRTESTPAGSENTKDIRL
T4 sequence (P51582 whole entry): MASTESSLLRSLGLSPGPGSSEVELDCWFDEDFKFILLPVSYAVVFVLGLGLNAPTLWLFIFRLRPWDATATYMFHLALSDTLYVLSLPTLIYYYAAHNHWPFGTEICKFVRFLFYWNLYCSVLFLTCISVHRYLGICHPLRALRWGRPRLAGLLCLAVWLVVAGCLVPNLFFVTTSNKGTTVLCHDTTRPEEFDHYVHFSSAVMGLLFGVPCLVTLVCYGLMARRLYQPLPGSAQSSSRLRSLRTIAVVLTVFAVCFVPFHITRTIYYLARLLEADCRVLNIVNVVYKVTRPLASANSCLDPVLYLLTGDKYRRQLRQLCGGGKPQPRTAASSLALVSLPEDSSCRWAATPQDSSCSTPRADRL
Sequence of P2Y purinoceptor 6 (Rattus norvegicus) (Q63371 whole entry): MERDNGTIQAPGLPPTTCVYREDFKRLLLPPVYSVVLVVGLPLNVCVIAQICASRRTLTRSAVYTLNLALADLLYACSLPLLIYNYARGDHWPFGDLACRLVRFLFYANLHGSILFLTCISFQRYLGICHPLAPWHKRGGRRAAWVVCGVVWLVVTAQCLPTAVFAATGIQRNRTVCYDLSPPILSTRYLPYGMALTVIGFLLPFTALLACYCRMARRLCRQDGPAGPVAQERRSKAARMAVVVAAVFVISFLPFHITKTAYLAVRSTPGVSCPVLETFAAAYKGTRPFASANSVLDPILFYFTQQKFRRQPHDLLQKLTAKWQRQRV

`CCOP(=O)(Cc1ccc(NC(=O)CCCNC(=O)[C@H]2O[C@@H](n3cnc4c(N)ncnc43)[C@H](O)[C@@H]2O)cc1)OCC`: the inhibition in series [1] is 37%; in series [2] it was 0%. The Ki in series [3] worked out at 255 µM.
Turning to `CCOP(=O)(Cc1ccc(NC(=O)CCNC(=O)[C@H]2O[C@@H](n3cnc4c(N)ncnc43)[C@H](O)[C@@H]2O)cc1)OCC`, the Activity in [4] is -7%; in series [5], 16%; in series [6], 11%. Also, the inhibition came to 46% in [1], 15% in [7], 0% in series [2] and 0% in series [8].
On to `CCOP(=O)(CNC(=O)CNC(=O)[C@H]1O[C@@H](n2cnc3c(N)ncnc32)[C@H](O)[C@@H]1O)OCC`, for which the values for the Activity in series [4], in series [5] and in series [6] were 6%, 33% and -2%, respectively. Further, the inhibition in series [1] was found to be 61%; in series [2], 25%; in series [9], 0%; in series [8] it was 0%; in series [10], 0%.
As for `CCOP(=O)(CCNC(=O)CNC(=O)[C@H]1O[C@@H](n2ccc(=O)[nH]c2=O)[C@H](O)[C@@H]1O)OCC`, the inhibition was -7% in [1]; 8% in series [11]; 9% in series [7]; 22% in series [2]; 0% in series [9]; 0% in series [8].
Consider `CCOP(=O)(CNC(=O)CNC(=O)[C@H]1O[C@@H](n2ccc(=O)[nH]c2=O)[C@H](O)[C@@H]1O)OCC`, for which the Activity in series [4] was determined as 12%; in series [5], 58%; in [6] it was 46%. In addition, the inhibition in series [11] is 38%; in [7], 17%; in series [2], 0%; in [8] it was 0%. Moreover, the IC50 in series [12] is 374 µM.
As for `CCOP(=O)(Cc1ccc(NC(=O)CNC(=O)[C@H]2O[C@@H](n3cnc4c(N)ncnc43)[C@H](O)[C@@H]2O)cc1)OCC`, the inhibition in series [11] was found to be 7%; in [7] it was 6%; in [2], 0%; in [9] it was 0%; in [8], 0%; in series [10], 0%.
As for `CCN(CC)c1ncnc2c1ncn2[C@@H]1O[C@H](COP(=O)(O)OP(=O)(O)C(Br)(Br)P(=O)(O)O)[C@@H](O)[C@H]1O`, the values for the inhibition constant Ki in series [13] and in series [3] were 112 µM and greater than 100 µM, respectively.
On to `CCOP(=O)(CNC(=O)CCCNC(=O)[C@H]1O[C@@H](n2ccc(=O)[nH]c2=O)[C@H](O)[C@@H]1O)OCC`, for which the inhibition was 21% in [11]; -3% in [7]; 0% in series [2]; 45% in [9]; 0% in [8]. For the same compound, the IC50 in series [12] was 101 µM.
As to `CCOP(=O)(CNC(=O)CCCNC(=O)[C@H]1O[C@@H](n2cnc3c(N)ncnc32)[C@H](O)[C@@H]1O)OCC`, the inhibition came out at 32% in series [1]; 0% in [2]; 0% in series [9]; 0% in series [8]; 0% in [10].
Regarding `CCOP(=O)(CNC(=O)CCNC(=O)[C@H]1O[C@@H](n2cnc3c(N)ncnc32)[C@H](O)[C@@H]1O)OCC`, the inhibition in [1] was determined as 29%; in [2] it was 0%; in series [9], 0%; in series [8], 0%; in [10], 0%.
For `CCOP(=O)(CNC(=O)CCNC(=O)[C@H]1O[C@@H](n2ccc(=O)[nH]c2=O)[C@H](O)[C@@H]1O)OCC`, the Activity in series [4] was -16%; in [5] it was 13%; in series [6], 11%. Also, the inhibition in [1] was 43%; in series [11], 6%; in series [7], -3%; in series [2], 0%; in series [9], 0%; in series [8], 0%.
Take `CCOP(=O)(Cc1ccc(NC(=O)CCCNC(=O)[C@H]2O[C@@H](n3ccc(=O)[nH]c3=O)[C@H](O)[C@@H]2O)cc1)OCC`: the Stability result in [14] and in series [15] was “Stable” throughout. In addition, the inhibition is 6% in series [1], 7% in [11], -8% in series [7] and 48% in series [2].

Source of the values: ChEMBL document CHEMBL1155882, “Selective nucleoside triphosphate diphosphohydrolase-2 (NTPDase2) inhibitors: nucleotide mimetics derived from uridine-5'-carboxamide” (J Med Chem, 2008).
